Source: the array DNA melting data of Ke et al. (doi:10.1101/2024.01.08.574731)

Legend:
[1] = melting temperature; fluorescence melt of hairpins on a sequencing array, two-state fit, raised by 9.35 °C to match UV melts; conditions: sodium 0.088 M
Method in brief: (§1)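 Folding enthalpy and melting temperature come from bootstrapped two-state fits to Cy3 fluorescence of library hairpins carrying annealed Cy3 and quencher oligos on a sequenced MiSeq flow cell. Imaging was done in 50 mM Na-HEPES pH 8.0, 25 mM NaCl, stepping by 2.5 °C up to 60 °C, and signals were normalised to pre-quench Cy3 and to control constructs. Results of four replicates were combined by inverse variance, and fitted temperatures were raised by 9.35 °C to match UV melts.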

[2] = folding enthalpy; higher = less favourable; fluorescence melt of hairpins on a sequencing array, two-state fit; conditions: sodium 0.088 M
Method in brief: as §1

Sequence | Tm [1] | folding enthalpy [2]
CGTATCGGAAACGAAACG (((.(((....))).))) | 42.5 °C | -37.5 kcal/mol
CGTCACGGAAACGTAACG (((.(((....))).))) | 41.6 °C | -43.1 kcal/mol
CGTCACGGAAACGTCACG (((.(((....))).))) | 39.3 °C | -19.8 kcal/mol
CGTCAGCGGAAACGCACG (((..(((....)))))) | 40.6 °C | -15.4 kcal/mol
CGTCCCGGAAACGGACG (((.(((....)))))) | 53.2 °C | -27.7 kcal/mol
CGTCCGGAAACGGAAACG ((((((....)))..))) | 40.5 °C | -20.9 kcal/mol
CGTCCGGAAACGGAACG ((((((....))).))) | 49.9 °C | -24.9 kcal/mol
CGTCCGGAAACGGACACG ((((((....)))..))) | 42.9 °C | -8.11 kcal/mol
CGTCCGGAAACGGCCACG ((((((....)))..))) | 33.1 °C | -13 kcal/mol
CGTCCGGAAACGGCTACG ((((((....)))..))) | 34 °C | -12.6 kcal/mol
CGTCCGGAAACGGTACG ((((((....))).))) | 48.1 °C | -25.7 kcal/mol
CGTCCGGAAACGGTCACG ((((((....)))..))) | 35.2 °C | -13.9 kcal/mol
CGTCGGCGGAAACGCACG (((..(((....)))))) | 46.1 °C | -18.3 kcal/mol
CGTCTCCGGAAACGGACG (((..(((....)))))) | 37.8 °C | -14.7 kcal/mol
CGTCTCGGAAACGAACG (((.(((....)))))) | 36.1 °C | -23.4 kcal/mol
CGTCTCGGAAACGACACG (((.(((....))).))) | 35.5 °C | -31.2 kcal/mol
CGTCTCGGAAACGATACG (((.(((....))).))) | 42.9 °C | -38 kcal/mol
CGTCTGAAAAGACG (((((....))))) | 55.2 °C | -29.4 kcal/mol
CGTGCCGGAAACGGGACG (((.(((....))).))) | 62.9 °C | -37.6 kcal/mol
CGTGCGGAAACGCAGACG ((((((....)))..))) | 47.4 °C | -15.7 kcal/mol
CGTGCGGAAACGCCCACG ((((((....)))..))) | 38.2 °C | -22.4 kcal/mol
CGTGCGGAAACGCGCACG ((((((....)))..))) | 64 °C | -34.2 kcal/mol
CGTGCGGAAACGCGGACG ((((((....)))..))) | 47 °C | -19.2 kcal/mol

Sequence | Tm [1] | folding enthalpy [2]
CGTGCTCGGAAACGAACG (((..(((....)))))) | 21.2 °C | -5.98 kcal/mol
CGTGGTCGGAAACGAACG (((..(((....)))))) | 30.5 °C | -16.3 kcal/mol
CGTGTACGGAAACGTACG (((..(((....)))))) | 46 °C | -8.98 kcal/mol
CGTGTCCGGAAACGGACG (((..(((....)))))) | 48.1 °C | -7.66 kcal/mol
CGTGTCGGAAACGATACG (((.(((....))).))) | 53.2 °C | -39.1 kcal/mol
CGTGTGCGGAAACGCACG (((..(((....)))))) | 54.5 °C | -6.54 kcal/mol
CGTTACGGAAACGTCACG (((.(((....))).))) | 44.5 °C | -23.6 kcal/mol
CGTTCGGAAACGAACACG ((((((....)))..))) | 39.1 °C | -11.5 kcal/mol
CGTTCGGAAACGACTACG ((((((....)))..))) | 29 °C | -12.6 kcal/mol
CGTTCGGAAACGATACG ((((((....))).))) | 42.1 °C | -27.1 kcal/mol
CGTTCGGAAACGATTACG ((((((....)))..))) | 35.7 °C | -18.1 kcal/mol
CGTTGACGGAAACGTACG (((..(((....)))))) | 43.2 °C | -18.8 kcal/mol
CTAACTGAAAAGTTAG ((((((....)))))) | 45.9 °C | -23.3 kcal/mol
CTAGAGAAATCTAG (((((....))))) | 26.2 °C | -7.95 kcal/mol
CTCGGGAAACCGAG (((((....))))) | 56.1 °C | -23.9 kcal/mol
CTCTCGAAAGAGAG (((((....))))) | 53.3 °C | -21.5 kcal/mol
CTTAGGAAACTAAG (((((....))))) | 33.4 °C | -11.4 kcal/mol
CTTCAGAAATGAAG (((((....))))) | 36 °C | -11.5 kcal/mol
CTTCGGAAACGAAG (((((....))))) | 50.3 °C | -20.9 kcal/mol
CTTGGGAAACCAAG (((((....))))) | 45.9 °C | -22.4 kcal/mol
GAAAAAACGAAAGTTTTC (((..(((....)))))) | 30.9 °C | -13.4 kcal/mol
GAAAAACGAAAGTTTTC (((.(((....)))))) | 36.9 °C | -15.7 kcal/mol
GAAAACGAAAGTTCTTC ((((((....))).))) | 36.1 °C | -17.8 kcal/mol

Sequence | Tm [1] | folding enthalpy [2]
GAAAACGAAAGTTCTTTC ((((((....)))..))) | 28.9 °C | -15.9 kcal/mol
GAAAAGCGAAAGCTCTTC (((.(((....))).))) | 36.5 °C | -15.4 kcal/mol
GAAAAGGAAACTTTTC ((((((....)))))) | 39.7 °C | -25.2 kcal/mol
GAAAAGGGAAACCTTTTC (((((((....))))))) | 50.6 °C | -38.8 kcal/mol
GAAACACCGAAAGGTTTC (((..(((....)))))) | 31.9 °C | -17.4 kcal/mol
GAAACACGAAAGTGTTC (((.(((....)))))) | 44 °C | -12.7 kcal/mol
GAAACAGGAAACTGTTTC (((((((....))))))) | 55.5 °C | -41.9 kcal/mol
GAAACCGAAAGGTGCTTC ((((((....)))..))) | 43.5 °C | -19.4 kcal/mol
GAAACCGAAAGGTGTTTC ((((((....)))..))) | 35.9 °C | -13.2 kcal/mol
GAAACCGAAAGGTTTTTC ((((((....)))..))) | 48.8 °C | -15.6 kcal/mol
GAAACCGGAAACGGTTCC (.(((((....))))).) | 41.4 °C | -13.4 kcal/mol
GAAAGACGAAAGTCGTTC (((.(((....))).))) | 46 °C | -15.1 kcal/mol
GAAAGCCGAAAGGCATTC (((.(((....))).))) | 45.9 °C | -15.2 kcal/mol
GAAAGCCGAAAGGCCTTC (((.(((....))).))) | 41.4 °C | -14.4 kcal/mol
GAAAGCCGAAAGGCTTC (((.(((....)))))) | 50.2 °C | -9.06 kcal/mol
GAAAGCGAAAGCTATTTC ((((((....)))..))) | 25.2 °C | -11.8 kcal/mol
GAAAGCGAAAGCTGCTTC ((((((....)))..))) | 42.9 °C | -19.4 kcal/mol
GAAAGCGAAAGCTTATTC ((((((....)))..))) | 32.7 °C | -10.9 kcal/mol
GAAAGCGAAAGCTTCTTC ((((((....)))..))) | 53.5 °C | -24.5 kcal/mol
GAAAGCGCGAAAGCGTTC (((..(((....)))))) | 28.3 °C | -7.58 kcal/mol
GAAAGCGGAAACGCCTTC (((.(((....))).))) | 34.1 °C | -18.4 kcal/mol
GAAAGGCGAAAGCCATTC (((.(((....))).))) | 41.4 °C | -16.5 kcal/mol
GAAAGGGGAAACCTTTTC ((((.((....)).)))) | 34.2 °C | -27.1 kcal/mol

Sequence | Tm [1] | folding enthalpy [2]
GAAAGTGGAAACACCTTC (((.(((....))).))) | 28.8 °C | -9.58 kcal/mol
GAAAGTGGAAACACTTCC (.(((((....))))).) | 33.7 °C | -16.6 kcal/mol
GAAATAGCGAAAGCTTTC (((..(((....)))))) | 28.6 °C | -11.8 kcal/mol
GAAATAGGAAACTGTTTC ((((.((....)).)))) | 36.1 °C | -21.3 kcal/mol
GAAATCACGAAAGTGTTC (((..(((....)))))) | 20.8 °C | -9 kcal/mol
GAAATCCGAAAGGACTTC (((.(((....))).))) | 37.6 °C | -29.8 kcal/mol
GAAATGGGAAACTATTTC (((((.(....).))))) | 33.7 °C | -23 kcal/mol
GAAATTGGAAACAATTTC (((((((....))))))) | 51.3 °C | -35.8 kcal/mol
GAACAACCGAAAGGTTTC (((..(((....)))))) | 29.3 °C | -9.63 kcal/mol
GAACAACGAAAGTTCTTC (((.(((....))).))) | 38.7 °C | -29.8 kcal/mol
GAACAACGAAAGTTTTTC (((.(((....))).))) | 31.6 °C | -17.8 kcal/mol
GAACAAGGAAACTCGTTC ((((.((....)).)))) | 27 °C | -16.4 kcal/mol
GAACAAGGAAACTTGTCC (.(((((....))))).) | 31.3 °C | -15.4 kcal/mol
GAACACGAAAGTGACTTC ((((((....)))..))) | 35.4 °C | -20.8 kcal/mol
GAACACGAAAGTGCCTTC ((((((....)))..))) | 32.9 °C | -18.7 kcal/mol
GAACACGAAAGTGGATTC ((((((....)))..))) | 39.8 °C | -18.6 kcal/mol
GAACACGAAAGTGTATTC ((((((....)))..))) | 33.6 °C | -9.83 kcal/mol
GAACACGAAAGTGTTTTC ((((((....)))..))) | 49 °C | -15.1 kcal/mol
GAACACGCGAAAGCGTTC (((..(((....)))))) | 27.9 °C | -8.07 kcal/mol
GAACACGGAAACATGTTC (((((.(....).))))) | 35.1 °C | -28 kcal/mol
GAACACGGAAACGTGCTC ((.((((....)))).)) | 43 °C | -18.6 kcal/mol
GAACAGGAAACTGTTC ((((((....)))))) | 52.9 °C | -38.4 kcal/mol
GAACATCCGAAAGGATTC (((..(((....)))))) | 26.3 °C | -11.7 kcal/mol
